Assay [1] has as its target Neuronal acetylcholine receptor; alpha3/beta2 (Rattus norvegicus, UniProt P04757+P12390). Description: Inhibition of rat Nicotinic acetylcholine receptor alpha3-beta2 expressed in Xenopus Oocytes. Format: cell-based. The procedure, abridged:
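Rat nAChR subunit cRNAs (50 nL, 5–50 ng/µL) injected into Xenopus oocytes, kept at 19 °C in ND96 pH 7.4 with gentamycin; two-electrode voltage clamp at −70 mV, 2–10 days post-injection. Peptide added to static bath, 3–10 min before agonist; sub-1 nM also perfused 10–15 min. IC50 from fitted concentration–response curves with Hill slope.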

The nature of assay [2]: Inhibition ratio of rat alpha 3 beta 2 nicotinic acetylcholine receptor (nAChR) to that of at alpha 7 nicotinic acetylcholine receptor (nAChR).

Molecules are shown by their SMILES. Residues, ends and D or L forms follow the SMILES beside them.

Chain of Neuronal acetylcholine receptor; alpha3/beta2 (P04757 whole entry, the tested form may be a part): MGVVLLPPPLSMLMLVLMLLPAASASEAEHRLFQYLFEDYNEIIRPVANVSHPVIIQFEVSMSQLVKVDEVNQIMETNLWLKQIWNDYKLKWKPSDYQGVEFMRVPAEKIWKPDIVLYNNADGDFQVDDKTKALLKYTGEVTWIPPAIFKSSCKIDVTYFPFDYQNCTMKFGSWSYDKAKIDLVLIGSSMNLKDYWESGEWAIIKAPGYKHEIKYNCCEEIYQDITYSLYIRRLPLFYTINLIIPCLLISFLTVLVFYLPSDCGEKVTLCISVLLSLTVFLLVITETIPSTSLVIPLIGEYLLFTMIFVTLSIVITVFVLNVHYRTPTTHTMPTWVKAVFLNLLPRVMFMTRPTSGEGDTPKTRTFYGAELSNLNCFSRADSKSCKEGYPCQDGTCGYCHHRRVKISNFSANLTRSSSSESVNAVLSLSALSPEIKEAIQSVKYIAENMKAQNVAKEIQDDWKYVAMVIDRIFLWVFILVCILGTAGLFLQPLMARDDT
Chain of Neuronal acetylcholine receptor; alpha3/beta2 (P12390 whole entry, the tested form may be a part): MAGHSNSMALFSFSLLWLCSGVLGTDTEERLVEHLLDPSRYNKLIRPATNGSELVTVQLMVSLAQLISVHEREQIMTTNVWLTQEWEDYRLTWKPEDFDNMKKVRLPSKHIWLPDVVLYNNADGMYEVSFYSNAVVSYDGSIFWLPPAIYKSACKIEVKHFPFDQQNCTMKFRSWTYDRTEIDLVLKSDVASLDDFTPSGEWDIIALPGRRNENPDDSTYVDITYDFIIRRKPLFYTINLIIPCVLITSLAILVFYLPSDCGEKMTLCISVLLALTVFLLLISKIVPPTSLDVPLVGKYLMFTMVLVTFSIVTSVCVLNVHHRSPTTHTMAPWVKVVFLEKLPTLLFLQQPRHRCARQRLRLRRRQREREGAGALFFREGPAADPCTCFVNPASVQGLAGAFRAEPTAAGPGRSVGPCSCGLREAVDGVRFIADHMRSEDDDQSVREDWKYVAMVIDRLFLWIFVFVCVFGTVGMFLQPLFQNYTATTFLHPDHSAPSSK

Regarding `CC(C)C[C@@H](NC(=O)[C@@H](CO)NC(=O)[C@@H](CS)NC(=O)[C@@H](CS)NC(=O)CN)C(=O)N1CCC[C@H]1C(=O)N1CCC[C@H]1C(=O)N[C@@H](CS)C(=O)N[C@@H](C)C(=O)N[C@@H](C)C(=O)N[C@@H](CC(N)=O)C(=O)N[C@@H](CC(N)=O)C(=O)N1CCC[C@@H]1C(=O)N[C@@H](CC(=O)O)C(=O)N[C@@H](Cc1ccc(S)cc1)C(=O)N[C@@H](CS)C(N)=O`, the IC50 (as a rule, the concentration needed to halve the response being measured) in assay [1] was found to be 9.6 nM. For the same compound, the Ratio in assay [2] was determined as 0.04.

In assay [1], `CC[C@H](C)[C@H](N)C(=O)N[C@@H](CCCN=C(N)N)C(=O)N[C@@H](CC(=O)O)C(=O)N[C@@H](CC(C(=O)O)C(=O)O)C(=O)N[C@@H](CS)C(=O)N[C@@H](CS)C(=O)N[C@@H](CO)C(=O)N[C@@H](CC(N)=O)C(=O)N1CCC[C@H]1C(=O)N[C@@H](C)C(=O)N[C@@H](CS)C(=O)N[C@@H](CCCN=C(N)N)C(=O)N[C@H](C(=O)N[C@@H](CC(N)=O)C(=O)N[C@@H](CC(N)=O)C(=O)N1C[C@H](O)C[C@H]1C(=O)N[C@@H](Cc1c[nH]cn1)C(=O)N[C@H](C(=O)N[C@@H](CS)C(N)=O)C(C)C)C(C)C` (HELM PEPTIDE1{I.R.D.[O=C(O)C(C[C@H](N[*:1])C(=O)[*:2])C(=O)O].C.C.S.N.P.A.C.R.V.N.N.[Hyp].H.V.C.[am]}$$$$V2.0) registered an IC50 of 10 nM. The Ratio in assay [2] worked out at 0.2.

`CC(C)C[C@@H](NC(=O)[C@@H](CO)NC(=O)[C@@H](CS)NC(=O)[C@@H](CS)NC(=O)CN)C(=O)N1CCC[C@H]1C(=O)N1CCC[C@H]1C(=O)N[C@@H](CS)C(=O)N[C@@H](C)C(=O)N[C@@H](C)C(=O)N[C@@H](CC(N)=O)C(=O)N[C@@H](CC(N)=O)C(=O)N1CCC[C@@H]1C(=O)N[C@@H](CC(=O)O)C(=O)N[C@@H](Cc1ccc(O)cc1)C(=O)N[C@@H](CS)C(N)=O`: the IC50 in assay [1] was found to be 99 nM. In addition, in assay [2], the Ratio came to 7.9.
